# FAS TE block: FAS thioesterase domain inhibitors, primary screen, biochemical, fluorescence intensity, uHTS | Fatty acid synthase (Homo sapiens), P49327 | inhibition, % at 15 µM | recombinant FAS-TE, OMFH fluorogenic substrate, fluorescence endpoint | hit rate 0.67% among 360,000;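 active means compounds whose normalised, plate-corrected inhibition of enzyme fluorescence in the single-dose primary screen is 50% or more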;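 further: 0% = DMSO with enzyme and 100% = substrate without enzyme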
# H9c2 protect: cardioprotection against H2O2-induced cell death, primary screen, uHTS, H9c2 cells, ATPLite luminescence; protection from H2O2 cell death, % at 20 µM; hit rate 0.63% among 360,000; H9c2 cardiomyocytes, H2O2 injury protection, 2 h; AID 588492, 2011;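 active means compounds giving at least 50% protection of heart cells from peroxide-induced death in the single-dose screen, raw or plate-pattern-corrected value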;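 further: 0% = DMSO wells with peroxide and 100% = DMSO wells without peroxide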
# SENP1 inh: human SENP1 catalytic domain inhibitors, primary screen, biochemical, FRET, uHTS; recombinant SENP1 catalytic domain, CyPet-SUMO1-YPet FRET cleavage; hit rate 0.21% among 360,000; AID 624204, 2012; inhibition, % at 10 µM; Sentrin-specific protease 1 (Homo sapiens), Q9P0U3;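 active means inhibition at least 30% at 10 µM, raw YFP signal under a set limit, fluorescence ratio 0.5 to 1.5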;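 further: 0% = enzyme with DMSO and 100% = no enzyme wells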
# Target sequence (Q9P0U3 419-644 limits assumed): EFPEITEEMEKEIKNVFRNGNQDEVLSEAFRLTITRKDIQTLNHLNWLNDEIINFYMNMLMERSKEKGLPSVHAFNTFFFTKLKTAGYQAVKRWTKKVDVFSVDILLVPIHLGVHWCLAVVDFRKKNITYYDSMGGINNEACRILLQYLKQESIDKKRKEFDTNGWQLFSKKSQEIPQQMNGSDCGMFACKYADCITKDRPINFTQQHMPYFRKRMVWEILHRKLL
#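 Test system: recombinant human SENP1 catalytic domain, His6-tagged / Medium: pH 8 Tris buffer with EDTA, NaCl, BME, BSA, NP40, catalase / Also added: SUMO1 FRET substrate flanked by Cypet and Ypet, 25 nM / Times: 50 min reaction at room temperature / Signal: FRET, CFP and YFP emission / Control set: no-enzyme low control and enzyme-plus-DMSO high control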
# Arr AP2 block: inhibitors of beta-arrestin/AP2 binding, primary screen, biochemical, GPCR trafficking, flow cytometry; beta-arrestin 1 C-terminal peptide binding to AP2 beta2-adaptin appendage (human); FITC-arrestin peptide / GST-AP2 beads; AP2 beta2 appendage carries R879A mutation; inhibition, % at 10 µM; hit rate 0.31% among 340,000; AID 504490, 2011;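 active means inhibition above a set limit, near 3 SD of compounds lacking own fluorescence, cut at about 54% in these data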;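 further: plate controls were DMSO wells for no effect and 5 µM unlabelled arrestin peptide for full effect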
#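 Assay system: GST-AP2 R879A bound to glutathione beads, E. coli-expressed; Medium: PBS with 0.05% Tween 20 and 0.1% BSA; Also added: fluorescein-tagged arrestin peptide at 50 nM final; Timing: 12 min plus 1 h, RT; Measured by: flow cytometry, FL1 (488/535 nm); Evaluation: percent drop in bead-associated FITC signal.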
# GRIN3A LBD mod: binders of NR3A ligand-binding domain, primary screen, biophysical, differential scanning fluorimetry, uHTS; Glutamate receptor ionotropic, NMDA 3A (GRIN3A) ligand-binding domain; NR3A LBD differential scanning fluorimetry, Tm shift; 0% = protein alone, 100% = glycine-bound protein; Tm shift relative to glycine control, % at 25 µM; hit rate 2.5% among 340,000; AID 1259313, 2017;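 active means melting temperature shift of at least 10% of the positive control shift, at one fixed dose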
# iPSC survival up: enhancers of single-cell hiPSC survival, primary screen, ATPlite luminescence; hit rate 0.044% among 360,000; AID 602274, 2012; 100% = ROCK inhibitor wells, 0% = DMSO; survival enhancement, % at 20 µM; in the data active means survival enhancement above about 18%;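 further: cells exposed to compounds for 16 hours before the ATP read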
# Numbers without * were called inactive; . = no result given. A selection: hits, their analogues and other compounds. The true share with any hit is near 4%.
SMILES,FAS TE block,H9c2 protect,SENP1 inh,Arr AP2 block,GRIN3A LBD mod,iPSC survival up
COc1cccc(NP(=O)(Oc2ccc(Cl)cc2)Oc2ccc(Cl)cc2)c1,27,-11,1,0,-18,2
COc1ccc(Cn2c(O)c(C=NCCCn3ccnc3)c(=O)[nH]c2=O)cc1,-8,0,0,5,-2,18*
C[C@]12CC[C@H](O)CC1=CCC1C2CC[C@]2(C)C(=O)[C@H](Br)CC12 (stereo partly specified),-3,-1,-25,4,14*,0
COc1ccc(-n2nnnc2C(CCc2ccccc2)N2CCC(n3c(=O)[nH]c4ccccc43)CC2)cc1 (stereo unspecified),38,2,1,.,.,2
COc1ccccc1OP(=O)(Nc1cccnc1)Oc1ccccc1OC,-12,60*,0,.,0,1
Cn1c(O)c(/C=C2\C=c3ccccc3=NC2=O)c(=O)n(C)c1=O,-6,48,-8,7,1,0
O=C(Nc1ccc(C(=O)O)cc1)Oc1ccc(N(CCCl)CCCl)cc1,9,-3,0,.,.,0
C[C@H]1CN([C@@H](C)CO)C(=O)CCCn2nncc2CO[C@H]1CN(C)C(=O)Oc1ccc2ccccc2c1,-2,3,-1,.,.,0
COC(=O)C1=C(c2ccc(OCc3ccccc3)c(F)c2)C[C@@H]2CC[C@H]1N2C,-6,-1,2,.,.,1
CCCCCCn1c(O)c(C=NCCCn2ccnc2)c(=O)[nH]c1=O,-10,4,3,17,0,1
O=C1C2CC(CN3CCCCC23)C2CCCCN12 (stereo unspecified),3,-1,0,.,.,-1
c1ccc(CN2COC3CCCCCC32)cc1 (stereo unspecified),-2,2,-2,.,.,0
Cc1ccc2c(c1N)C(=O)c1ccccc1C2=O,-9,-3,53*,1,-1,0
Fc1cccc(-c2ccc3c(c2)CNCc2cnnn2-3)c1,-2,8,3,.,.,4
O=c1[nH]c(=O)n(-c2ccccc2Cl)c(O)c1C=NCCN1CCCCC1,-4,-1,2,-1,401*,1
O=C1CCC[C@@H]2C[C@@]3(C[C@@H]4CCN1[C@H]24)Nc1cc(Cl)ccc1NC3=NCc1ccccc1,2,2,0,2,-5,-3
C=C1C(=O)O[C@@H]2C[C@@H](C)[C@@H]3C=CC(=O)[C@@]3(C)[C@@H](O)[C@H]12,-3,-37,1,21,1,82*
C[C@H]1COc2cc(N3CCN(C)CC3)ccc2S(=O)(=O)N1,-10,.,0,.,.,0
CSc1nc(Cl)c(Br)c(N2CC2)n1,-5,51*,-4,-5,-1,4
Cn1c(O)c(/C=C2\N=c3ccccc3=C2CCNC(=S)NC2CC2)c(=O)n(C)c1=O,-4,10,-8,34,17*,0
O=c1[nH]c(=O)n(Cc2ccc(F)cc2)c(O)c1C=NCCN1CCCCC1,-8,9,-6,-8,20*,-1
CCOC(=O)c1ccc2[nH]c(-c3ccc(S(=O)(=O)F)cc3)cc(=O)c2c1,-8,-2,-28,1,24*,0
COc1cccc(C(c2nnnn2Cc2ccccc2)N2CCC3(CC2)C(=O)NCN3c2ccccc2)c1OC (stereo unspecified),26,7,-1,.,.,0
CCOC(=O)[C@]12Cc3cc(C)ccc3[C@H]1N(Cc1ccccc1)C(=O)c1cc(F)c(F)cc12,28,.,-6,.,.,0
CCOC(=O)c1cccc(C2=C(CNC(=O)c3cccnc3)[C@H]3CC[C@@H](C2)N3Cc2ccccc2)c1,-9,55*,2,.,.,5

# Source: PubChem (several laboratories)
